One compound from ChEMBL document CHEMBL3259611, “Suppression of inflammatory responses by handelin, a guaianolide dimer from Chrysanthemum boreale, via downregulation of NF-κB signaling and pro-inflammatory cytokine production” (J Nat Prod, 2014) can be followed below.

In experiment [1] the test system is RAW264.7. Description: Inhibition of LPS-induced NFkappaB transcriptional activity in mouse RAW264.7 cells assessed as reduction of phosphorylated IkappaB-alpha level at 10 uM after 30 mins by Western blotting analysis relative to control. It counts as cell-based. Summed up:
(§1)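 Macrophages were exposed to compound for 30 min before LPS stimulation, with proteins extracted 30 min later. Nuclear extracts were prepared in Tris/KCl/NP-40 lysis buffer, then 420 mM NaCl buffer, and the cytosolic fraction was kept for IκB-α. Western blot on PVDF with ECL detection. Tests in triplicate; representative of three separate experiments.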
A general note: Immunoblotting shows a protein as a band on a membrane.

For experiment [2], the system named is RAW264.7. Put plainly: Antiinflammatory activity in mouse RAW264.7 cells assessed as inhibition LPS-induced IL-1beta protein expression after 4 hrs by Western blotting analysis. The class given is functional, cell-based. The procedure, abridged:
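RAW 264.7 cells stimulated with LPS (1 μg/mL) with or without compound for 4 h. Lysates were resolved by 6−15% SDS-PAGE and blotted to PVDF. Blocked in 5% milk/PBST, primary antibody overnight at 4 °C, secondary antibody 2 h, detected by ECL. Triplicate, representative of three experiments.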

The test system of experiment [3] is RAW264.7. Description: Antiinflammatory activity in mouse RAW264.7 cells assessed as inhibition LPS-induced TNF-alpha mRNA expression at 10 uM after 4 hrs by RT-PCR analysis relative to control. The class given is functional. Summed up: (§2)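 RAW 264.7 cells stimulated with LPS (1 μg/mL) with or without compound for 4 h. Total RNA was isolated and cytokine mRNA was analysed by RT-PCR: 94 °C 4 min, then 25−30 cycles of 94/55/72 °C for 30 s each, then 72 °C 5 min. Products were run on 2% agarose and stained with SYBR-Safe. Triplicate, representative of three experiments.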

Experiment [4] relates to RAW264.7. Description: Antiinflammatory activity in mouse RAW264.7 cells assessed as inhibition of LPS-induced iNOS protein expression at 10 uM after 16 hrs by Western blotting analysis relative to control. It counts as functional. Summed up: (§3)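 RAW 264.7 cells given LPS (1 μg/mL) with or without compound for 16 h. Cell lysates were Western blotted for iNOS and COX-2 (6−15% SDS-PAGE, PVDF, ECL detection). Performed in triplicate.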

The subject of experiment [5] is RAW264.7. Description: Antiinflammatory activity in mouse RAW264.7 cells assessed as inhibition of LPS-induced COX2 protein expression at 10 uM after 16 hrs by Western blotting analysis relative to control. The class given is functional. The procedure, abridged: as §3
Experiment [6] addresses T1, Nuclear factor NF-kappa-B p105 subunit (Mus musculus) (UniProt P25799).
T1 sequence (whole entry): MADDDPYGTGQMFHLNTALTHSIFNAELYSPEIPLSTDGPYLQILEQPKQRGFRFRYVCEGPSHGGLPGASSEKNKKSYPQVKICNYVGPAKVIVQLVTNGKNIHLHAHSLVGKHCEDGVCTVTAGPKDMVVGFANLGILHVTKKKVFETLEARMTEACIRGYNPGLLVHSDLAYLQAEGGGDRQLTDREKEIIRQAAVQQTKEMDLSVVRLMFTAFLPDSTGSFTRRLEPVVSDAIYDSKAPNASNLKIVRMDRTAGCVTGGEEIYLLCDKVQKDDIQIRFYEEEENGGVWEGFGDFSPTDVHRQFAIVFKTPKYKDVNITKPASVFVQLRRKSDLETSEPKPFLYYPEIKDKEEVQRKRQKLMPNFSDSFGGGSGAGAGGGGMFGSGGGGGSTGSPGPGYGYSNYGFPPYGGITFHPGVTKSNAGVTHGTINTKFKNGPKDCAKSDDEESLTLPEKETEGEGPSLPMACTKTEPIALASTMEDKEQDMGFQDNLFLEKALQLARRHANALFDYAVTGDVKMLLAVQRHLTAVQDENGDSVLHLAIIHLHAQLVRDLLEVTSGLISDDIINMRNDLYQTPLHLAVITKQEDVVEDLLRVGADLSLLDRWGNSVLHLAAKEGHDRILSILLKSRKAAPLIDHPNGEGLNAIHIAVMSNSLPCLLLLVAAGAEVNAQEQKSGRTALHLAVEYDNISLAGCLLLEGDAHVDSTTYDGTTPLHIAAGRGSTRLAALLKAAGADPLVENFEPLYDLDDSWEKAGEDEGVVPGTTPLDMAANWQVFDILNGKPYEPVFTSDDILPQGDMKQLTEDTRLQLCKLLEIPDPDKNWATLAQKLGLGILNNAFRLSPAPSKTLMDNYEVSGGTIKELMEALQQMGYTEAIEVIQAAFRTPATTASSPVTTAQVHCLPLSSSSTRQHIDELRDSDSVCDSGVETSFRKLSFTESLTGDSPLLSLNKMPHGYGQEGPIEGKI
Description: Inhibition of LPS-induced NFkappaB P50 protein nuclear translocation in mouse RAW264.7 cells at 20 uM after 30 mins by Western blotting analysis relative to control. It counts as cell-based. Summed up: as §1

For experiment [7], the system named is RAW264.7. Put plainly: Antiinflammatory activity in mouse RAW264.7 cells assessed as inhibition LPS-induced IL-1beta mRNA expression at 20 uM after 4 hrs by RT-PCR analysis relative to control. The class given is functional. Summed up:
as §2

The target of the next experiment is JNK1/JNK2 (Mus musculus) (UniProt Q91Y86+Q9WTU6). Put plainly: Inhibition LPS-induced JNK1/2 phosphorylation at Thr183/[…] in mouse RAW264.7 cells at 40 uM administered 30 mins prior to LPS challenge measured after 30 mins by Western blotting analysis. The class given is cell-based. The procedure, abridged: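 RAW 264.7 cells pretreated with compound for 30 min, then stimulated with LPS for an additional 30 min. Lysates resolved by 6−15% SDS-PAGE and blotted to PVDF. Primary antibodies were applied overnight at 4 °C and secondary antibodies for 2 h at room temperature. Detection by ECL. Tests in triplicate; blots representative of three separate experiments.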
JNK1/JNK2 (Mus musculus), sequence (Q91Y86 whole entry, looked up): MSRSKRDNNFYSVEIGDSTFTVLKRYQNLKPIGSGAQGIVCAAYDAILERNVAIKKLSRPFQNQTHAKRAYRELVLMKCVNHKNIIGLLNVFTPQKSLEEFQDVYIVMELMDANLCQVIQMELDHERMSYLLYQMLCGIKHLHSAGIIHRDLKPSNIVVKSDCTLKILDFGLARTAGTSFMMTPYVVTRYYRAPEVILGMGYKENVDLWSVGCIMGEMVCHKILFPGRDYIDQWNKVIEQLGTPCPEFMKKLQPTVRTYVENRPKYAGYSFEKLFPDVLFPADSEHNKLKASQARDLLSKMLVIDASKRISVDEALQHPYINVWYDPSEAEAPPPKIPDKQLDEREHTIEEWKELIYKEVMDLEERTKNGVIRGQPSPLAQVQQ
JNK1/JNK2 (Mus musculus), sequence (Q9WTU6 whole entry, looked up): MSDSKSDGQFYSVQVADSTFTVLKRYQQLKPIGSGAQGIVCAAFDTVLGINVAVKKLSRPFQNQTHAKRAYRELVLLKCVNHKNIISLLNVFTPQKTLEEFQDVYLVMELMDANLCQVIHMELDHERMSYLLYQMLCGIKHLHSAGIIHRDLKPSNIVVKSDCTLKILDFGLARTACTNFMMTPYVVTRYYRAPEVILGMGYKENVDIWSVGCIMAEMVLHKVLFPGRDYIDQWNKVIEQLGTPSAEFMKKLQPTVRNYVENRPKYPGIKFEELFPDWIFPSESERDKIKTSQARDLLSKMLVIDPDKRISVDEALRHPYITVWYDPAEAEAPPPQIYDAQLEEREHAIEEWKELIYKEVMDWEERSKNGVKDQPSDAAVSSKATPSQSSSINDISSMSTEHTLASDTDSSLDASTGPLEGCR

Experiment [8] addresses T2, Mitogen-activated protein kinase 1 and 3 (ERK2 and ERK1) (Mus musculus) (UniProt P63085+Q63844). Description: Inhibition LPS-induced ERK1/2 phosphorylation at Thr202/Tyr204 in mouse RAW264.7 cells at 20 uM administered 30 mins prior to LPS challenge measured after 30 mins by Western blotting analysis. The class given is cell-based. The procedure, abridged:
(§4)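 RAW 264.7 cells pretreated with compound for 30 min, then stimulated with LPS for 30 min. Protein extracts were Western blotted for phosphorylated ERK and JNK (SDS-PAGE, PVDF, ECL detection).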

Experiment [9] concerns the target T2, Mitogen-activated protein kinase 1 and 3 (ERK2 and ERK1) (Mus musculus). Description: Inhibition LPS-induced ERK1/2 phosphorylation at Thr202/Tyr204 in mouse RAW264.7 cells at 40 uM administered 30 mins prior to LPS challenge measured after 30 mins by Western blotting analysis. The class given is cell-based. Summed up: as §4
Experiment [10] has as its system RAW264.7. Put plainly: Antiinflammatory activity in mouse RAW264.7 cells assessed as inhibition of LPS-induced COX2 protein expression after 16 hrs by Western blotting analysis.
Another experiment relates to Rattus norvegicus. Put plainly: Antiinflammatory activity in po dosed rat paw edema model assessed as inhibition of carrageenan-induced serum IL-1beta production administered 30 mins prior to carrageenan challenge measured after 6 hrs by ELISA relative to vehicle-treated control. (ELISA stands for enzyme-linked immunosorbent assay.)

Activity calls are given as the source filed them. The rule behind the calls is not given here.

T2 sequence (P63085 whole entry, looked up): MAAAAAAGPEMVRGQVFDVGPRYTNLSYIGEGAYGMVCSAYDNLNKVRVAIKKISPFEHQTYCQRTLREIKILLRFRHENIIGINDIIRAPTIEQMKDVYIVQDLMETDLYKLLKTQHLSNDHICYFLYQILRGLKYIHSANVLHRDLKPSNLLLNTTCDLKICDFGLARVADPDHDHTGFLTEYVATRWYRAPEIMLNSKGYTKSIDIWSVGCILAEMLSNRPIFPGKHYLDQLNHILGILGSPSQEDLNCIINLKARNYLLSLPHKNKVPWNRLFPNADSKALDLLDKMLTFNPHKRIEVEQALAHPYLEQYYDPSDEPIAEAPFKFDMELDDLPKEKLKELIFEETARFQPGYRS
T2 sequence (Q63844 whole entry, looked up): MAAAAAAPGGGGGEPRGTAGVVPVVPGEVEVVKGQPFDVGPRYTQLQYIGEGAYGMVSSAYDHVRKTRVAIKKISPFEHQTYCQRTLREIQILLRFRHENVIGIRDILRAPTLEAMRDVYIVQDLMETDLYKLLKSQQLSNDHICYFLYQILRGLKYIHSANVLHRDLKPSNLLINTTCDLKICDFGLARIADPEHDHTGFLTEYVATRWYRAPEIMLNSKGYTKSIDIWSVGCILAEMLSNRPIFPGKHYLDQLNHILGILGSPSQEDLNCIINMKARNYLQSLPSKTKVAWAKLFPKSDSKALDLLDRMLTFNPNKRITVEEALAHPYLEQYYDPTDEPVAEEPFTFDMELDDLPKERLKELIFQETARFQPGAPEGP

On to `C=C1C(=O)O[C@@H]2[C@@H]3[C@@]4(C=C[C@@]3(C)[C@]3(C4)C(=O)O[C@@H]4[C@H]5C(C)=CC[C@H]5[C@](C)(O)C[C@H](OC(C)=O)[C@H]43)[C@](C)(O)CC[C@@H]12`, for which the inhibition result in the experiment on RAW264.7 [1] and with RAW264.7 [3] was “Active” throughout. Moreover, the inhibition entry in the experiment with RAW264.7 [2], in the experiment on RAW264.7 [10] and in the experiment on Rattus norvegicus was “Dose-dependent effect” in each case. The “fold change (FC)” value with RAW264.7 [3] was found to be 0.66; in the experiment with RAW264.7 [4], 0.61; with RAW264.7 [5], 0.52; in experiment [6], 0.21; in the experiment on RAW264.7 [7], 0.79; at JNK1/JNK2 (Mus musculus), 0.24. In addition, the fold change (FC) is 0.79 in experiment [8] and 0.21 in experiment [9].
